Active and inactive are the calls of the source. No cut-off for these calls is given here.

The nature of data set [1]: Drug level in Sprague-Dawley rat cerebrospinal fluid at 10 mg/kg, sc after 0.25 hrs. Also on record: dose 10 mg/kg, route subcutaneous. It counts as ADME, organism-based. The conditions noted are these: read-out: Drug uptake. Summed up:
(§1)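 Rats dosed 10 mg/kg subcutaneously; drug levels measured in CSF and plasma/brain at 0.25 h post-dose; free levels derived using measured rat brain and plasma unbound fractions.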

Another data set concerns Brain. Put plainly: Free brain concentration in Sprague-Dawley rat at 10 mg/kg, sc after 0.25 hrs. It counts as ADME, organism-based. Set-up: dose 10 mg/kg, route subcutaneous. Conditions: in vivo. In short, it runs like this:
as §1

In a further data set the test system is Plasma. Put plainly: Free plasma concentration in Sprague-Dawley rat at 10 mg/kg, sc after 0.25 hrs. In kind it is ADME, organism-based. Set-up: dose 10 mg/kg, route subcutaneous. Conditions: in vivo. In short, it runs like this: as §1
The nature of data set [2]: Fraction unbound in rat brain at 1 uM by equilibrium dialysis method. It counts as ADME, tissue-based.
Data set [3] can be described thus: Fraction unbound in rat plasma at 1 uM by equilibrium dialysis method. In kind it is ADME, cell-free. Background: Equilibrium dialysis compares concentrations on both sides of a semipermeable membrane.
The target in data set [4] is Kynurenine/alpha-aminoadipate aminotransferase, mitochondrial (Rattus norvegicus) (UniProt Q64602). Put plainly: Ratio of Kinact to Ki for rat recombinant KAT2 using L-kynurenine as substrate. In short, it runs like this: (§2)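 Second-order rate constant kinact/Ki determined for human and rat KAT II; values are geometric or arithmetic means of at least three experiments (some n = 2).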
Chain of Kynurenine/alpha-aminoadipate aminotransferase, mitochondrial (Rattus norvegicus) (Q64602 30-425 limits assumed): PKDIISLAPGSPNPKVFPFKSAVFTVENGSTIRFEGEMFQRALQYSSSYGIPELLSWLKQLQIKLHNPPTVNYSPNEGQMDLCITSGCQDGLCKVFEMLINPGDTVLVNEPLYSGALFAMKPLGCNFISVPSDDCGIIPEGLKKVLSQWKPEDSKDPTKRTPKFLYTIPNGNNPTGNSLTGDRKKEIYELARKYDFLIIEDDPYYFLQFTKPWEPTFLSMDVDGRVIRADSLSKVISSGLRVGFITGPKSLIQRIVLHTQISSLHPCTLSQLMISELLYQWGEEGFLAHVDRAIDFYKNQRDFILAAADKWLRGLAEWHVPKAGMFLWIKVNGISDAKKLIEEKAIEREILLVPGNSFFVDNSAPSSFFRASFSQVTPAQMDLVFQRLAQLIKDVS

Data set [5] deals with T1, Kynurenine/alpha-aminoadipate aminotransferase, mitochondrial (Homo sapiens, UniProt Q8N5Z0). Put plainly: Ratio of Kinact to Ki for human recombinant KAT2 using L-kynurenine as substrate. Summed up: as §2
Target sequence in this assay (Q8N5Z0 30-425 limits assumed): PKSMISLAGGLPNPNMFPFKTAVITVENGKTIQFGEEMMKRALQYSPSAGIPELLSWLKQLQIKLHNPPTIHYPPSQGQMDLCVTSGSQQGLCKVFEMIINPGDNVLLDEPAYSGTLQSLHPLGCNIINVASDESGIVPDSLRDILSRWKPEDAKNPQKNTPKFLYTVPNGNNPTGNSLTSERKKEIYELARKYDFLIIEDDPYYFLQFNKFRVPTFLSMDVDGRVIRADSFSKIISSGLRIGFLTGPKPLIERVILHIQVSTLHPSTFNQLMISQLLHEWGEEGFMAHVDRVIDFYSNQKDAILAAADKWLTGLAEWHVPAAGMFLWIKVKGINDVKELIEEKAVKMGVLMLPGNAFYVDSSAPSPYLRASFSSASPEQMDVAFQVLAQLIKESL
Data set [6] addresses T1, Kynurenine/alpha-aminoadipate aminotransferase, mitochondrial. The experiment in a line: Inhibition of human recombinant KAT2 assessed as conversion of L-kynurenine into kynurenic acid after 15 to 20 hrs. Summed up:
(§3)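 Human and rat KAT II enzyme assays run with 30 nM enzyme; IC50 reported as geometric mean of at least three independent determinations (some n = 1 or 2).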
Target sequence in this assay (Q8N5Z0 whole entry): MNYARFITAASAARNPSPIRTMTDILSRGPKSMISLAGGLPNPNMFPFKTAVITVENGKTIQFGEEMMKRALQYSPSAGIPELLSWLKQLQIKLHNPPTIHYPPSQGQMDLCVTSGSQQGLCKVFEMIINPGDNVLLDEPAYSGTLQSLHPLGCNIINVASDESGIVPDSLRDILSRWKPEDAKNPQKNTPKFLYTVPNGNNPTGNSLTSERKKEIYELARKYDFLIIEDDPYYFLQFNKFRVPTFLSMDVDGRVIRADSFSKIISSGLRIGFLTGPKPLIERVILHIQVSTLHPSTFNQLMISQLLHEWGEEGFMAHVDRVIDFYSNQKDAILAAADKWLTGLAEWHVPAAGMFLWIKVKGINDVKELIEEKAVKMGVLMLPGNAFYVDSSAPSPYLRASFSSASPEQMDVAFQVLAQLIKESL

For data set [7], the target named is Kynurenine/alpha-aminoadipate aminotransferase, mitochondrial (Rattus norvegicus, UniProt Q64602). The experiment in a line: Inhibition of rat recombinant KAT2 assessed as conversion of L-kynurenine into kynurenic acid after 15 to 20 hrs. Summed up: as §3
Chain of Kynurenine/alpha-aminoadipate aminotransferase, mitochondrial (Rattus norvegicus, UniProt Q64602) (Q64602 whole entry): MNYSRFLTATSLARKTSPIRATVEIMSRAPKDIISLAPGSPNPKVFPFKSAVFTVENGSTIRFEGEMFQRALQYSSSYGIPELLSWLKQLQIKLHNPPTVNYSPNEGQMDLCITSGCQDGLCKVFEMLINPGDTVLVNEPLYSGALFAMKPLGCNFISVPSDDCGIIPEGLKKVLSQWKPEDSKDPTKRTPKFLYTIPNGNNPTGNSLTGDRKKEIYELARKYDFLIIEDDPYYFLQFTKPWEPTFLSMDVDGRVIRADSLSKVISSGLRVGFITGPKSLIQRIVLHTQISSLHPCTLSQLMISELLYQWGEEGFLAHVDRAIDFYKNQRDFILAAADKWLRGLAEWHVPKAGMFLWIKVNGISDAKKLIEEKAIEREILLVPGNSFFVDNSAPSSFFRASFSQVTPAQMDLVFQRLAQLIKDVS
The target of data set [8] is T2, Kynurenine--oxoglutarate transaminase 1 (Homo sapiens, UniProt Q16773).
T2 sequence (Q16773 whole entry): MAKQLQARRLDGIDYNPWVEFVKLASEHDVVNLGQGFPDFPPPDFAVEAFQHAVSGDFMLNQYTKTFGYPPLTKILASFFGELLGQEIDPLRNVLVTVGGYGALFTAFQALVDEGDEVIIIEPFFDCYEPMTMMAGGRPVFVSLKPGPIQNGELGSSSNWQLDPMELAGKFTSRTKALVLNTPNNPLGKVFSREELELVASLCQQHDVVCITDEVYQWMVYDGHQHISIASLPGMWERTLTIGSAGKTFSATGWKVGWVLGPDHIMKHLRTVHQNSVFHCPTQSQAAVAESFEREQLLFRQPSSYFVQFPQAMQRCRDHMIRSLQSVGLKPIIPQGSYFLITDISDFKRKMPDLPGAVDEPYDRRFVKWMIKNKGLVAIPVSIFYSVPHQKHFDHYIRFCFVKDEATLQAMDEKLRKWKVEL
Put plainly: Inhibition of human KAT1.

The target in data set [9] is Kynurenine--oxoglutarate transaminase 3 (Homo sapiens, UniProt Q6YP21). Put plainly: Inhibition of human KAT3.
Chain of Kynurenine--oxoglutarate transaminase 3 (Q6YP21 whole entry): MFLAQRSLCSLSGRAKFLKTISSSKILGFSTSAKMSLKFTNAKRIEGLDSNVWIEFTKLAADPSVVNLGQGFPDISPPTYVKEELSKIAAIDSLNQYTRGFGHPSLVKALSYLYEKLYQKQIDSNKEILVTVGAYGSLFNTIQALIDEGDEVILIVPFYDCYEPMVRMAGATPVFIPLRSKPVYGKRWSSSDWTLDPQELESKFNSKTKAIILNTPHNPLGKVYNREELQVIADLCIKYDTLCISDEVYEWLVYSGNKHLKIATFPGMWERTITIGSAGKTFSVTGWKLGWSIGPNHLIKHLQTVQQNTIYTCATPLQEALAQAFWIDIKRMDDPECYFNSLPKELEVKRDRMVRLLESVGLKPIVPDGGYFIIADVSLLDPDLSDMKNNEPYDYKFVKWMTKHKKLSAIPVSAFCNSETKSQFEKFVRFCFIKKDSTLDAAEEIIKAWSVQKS
Data set [10] is described as follows: Inhibition of human KAT4.
Data set [11] is described as follows: Lipophilicity, log D of the compound. In kind it is physicochemical. The conditions noted are these: octanol/water.
A short description of data set [12]: Ratio of free drug level in plasma to brain in Sprague-Dawley rat at 10 mg/kg, sc after 0.25 hrs. In kind it is ADME, organism-based. Conditions: in vivo. Also on record: dose 10 mg/kg, route subcutaneous. Summed up: (§4)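 Rat dosed 10 mg/kg sc; drug concentrations in plasma, brain and CSF measured at 0.25 h. Free plasma and free brain levels corrected using fraction unbound from rat plasma protein binding and brain binding assays. Exposure ratios taken from free plasma, free brain and CSF concentrations.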

Data set [13] in a line: Ratio of free drug level in cerebrospinal fluid to brain in Sprague-Dawley rat at 10 mg/kg, sc after 0.25 hrs. Set-up: dose 10 mg/kg, route subcutaneous. The conditions noted are these: in vivo. In kind it is ADME, organism-based. In short, it runs like this: as §4
For data set [14], the system named is Rattus norvegicus. The experiment in a line: Reduction of […] level in freely moving Sprague-Dawley rat dialysates from prefrontal cortex at 10 mg/kg, sc after 1 hr by microdialysis analysis relative to control. In kind it is functional. Also on record: scale not given: the % may be the effect or the level left. Conditions: route subcutaneous. In short, it runs like this: (§5)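 Freely moving rats given 10 mg/kg sc at time 0; KYNA in prefrontal cortex dialysates monitored over time by microdialysis; expressed as percent of each animal's basal KYNA, means ± SEM, n = 11–14 per group.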

For data set [15], the system named is Rattus norvegicus. Put plainly: Reduction of […] level in freely moving Sprague-Dawley rat dialysates from prefrontal cortex at 10 mg/kg, sc after 20 hrs by microdialysis analysis. It counts as functional, organism-based. Set-up: dose 10 mg/kg. Summed up:
as §5

What is called fraction unbound is the share of the substance not bound to proteins or other matrix. What is called IC50 is the concentration that gives 50% inhibition. In general, logD refers to the decadic logarithm of the distribution of all forms, ionised or not, between an organic phase and buffer at a given pH. For `N[C@H]1Cc2ccccc2N(O)C1=O`, the concentration at 0.25 h in data set [1] amounted to 4.06 µM. Further, in the data set with Brain, the “Drug uptake(free)” value was determined as 3.76 µM. In the data set with Plasma, the “Cp(f)” value worked out at 10.2 µM. The fraction unbound at 1 µM in data set [2] amounted to 0.393; in data set [3], 0.893. The Ratio was found to be 573 M⁻¹ s⁻¹ in [4], 18500 M⁻¹ s⁻¹ in [5], 2.7 in data set [12] and 1.1 in [13]. Also, the IC50 in data set [6] is 0.023 µM; in data set [7], 0.263 µM; in data set [8] it was 22 µM; in [9], 11 µM; in data set [10], > 50 µM. In addition, the logD in [11] is -0.7. The compound also came in with an Activity in the data set with Rattus norvegicus [14] of 50%. The outcome with Rattus norvegicus [15] was inactive.

In the case of `N[C@H]1Cc2cccc(C(F)(F)F)c2N(O)C1=O`, the Ratio in [5] is 541 M⁻¹ s⁻¹. The IC50 in [6] is 0.174 µM; in data set [7], > 6.81 µM.

`Cc1cccc2c1C[C@H](N)C(=O)N2O`: the IC50 in data set [6] was 0.319 µM; in data set [7], > 10 µM.

Take `N[C@H]1Cc2ccccc2NC1=O`: the half-inhibitory concentration (IC50) in [6] was > 10 µM.

As for `COc1cccc2c1C[C@H](N)C(=O)N2O`, the Ratio in data set [5] was determined as 1940 M⁻¹ s⁻¹. The 50% inhibitory concentration (IC50) is 0.179 µM in data set [6] and > 4.92 µM in data set [7].

Regarding `COc1cccc2c1N(O)C(=O)[C@@H](N)C2`, the Ratio in [5] came to 21.3 M⁻¹ s⁻¹. In addition, the results for the IC50 in [6] and in data set [7] were 0.572 µM and > 10 µM, respectively.

As to `CC1(N)Cc2ccccc2N(O)C1=O` (configuration not stated), the IC50 in data set [6] and in [7] was > 10 µM in each case.

For `COc1ccc2c(c1)N(O)C(=O)[C@@H](N)C2`, the Ratio in data set [4] stood at 1840 M⁻¹ s⁻¹; in [5] it was 31700 M⁻¹ s⁻¹. Besides, the values for the half-maximal inhibitory concentration (IC50) in data set [6] and in [7] were 0.022 µM and 0.137 µM, respectively.

In the case of `N[C@H]1Cc2cccc(Cl)c2N(O)C1=O`, the Ratio in data set [5] came out at 42 M⁻¹ s⁻¹. In addition, the IC50 was 0.252 µM in data set [6] and > 10 µM in [7].

With `N[C@H]1Cc2c(F)cccc2N(O)C1=O`, the Ratio in [5] was 6680 M⁻¹ s⁻¹. The IC50 in data set [6] was 0.045 µM; in data set [7], 2.06 µM.

Consider `N[C@H]1Cc2c(cccc2C(F)(F)F)N(O)C1=O`, for which the 50% inhibitory concentration (IC50) in data set [6] and in [7] was > 10 µM in each case.

`Cc1ccc2c(c1)C[C@H](N)C(=O)N2O`: the Ratio in data set [4] worked out at 167 M⁻¹ s⁻¹; in data set [5], 11900 M⁻¹ s⁻¹. The figures for the IC50 in [6] and in [7] were 0.03 µM and 0.402 µM, respectively.

Regarding `N[C@H]1Cc2cccc(F)c2N(O)C1=O`, the Ratio in [4] stood at 57 M⁻¹ s⁻¹; in [5] it was 5310 M⁻¹ s⁻¹. In addition, the IC50 in data set [6] was determined as 0.04 µM; in [7] it was 0.631 µM.

Consider `N[C@@H]1Cc2ccccc2N(O)C1=O`, for which the IC50 is 0.219 µM in data set [6] and 1.17 µM in data set [7].

For `N[C@H]1Cc2cc(C(F)(F)F)ccc2N(O)C1=O`, the Ratio in data set [4] was 102 M⁻¹ s⁻¹; in [5] it was 15300 M⁻¹ s⁻¹. Further, the values for the IC50 in data set [6] and in data set [7] were 0.029 µM and 0.488 µM, respectively.

In the case of `N[C@H]1Cc2ccc(Cl)cc2N(O)C1=O`, the Ratio was found to be 1170 M⁻¹ s⁻¹ in data set [4] and 28300 M⁻¹ s⁻¹ in data set [5]. Besides, the IC50 was 0.029 µM in data set [6] and 0.118 µM in data set [7].

Take `Cc1cccc2c1N(O)C(=O)[C@@H](N)C2`: the IC50 was 1.05 µM in data set [6] and > 10 µM in data set [7].

As to `N[C@H]1Cc2c(Cl)cccc2N(O)C1=O`, the Ratio in data set [5] was found to be 9.5 M⁻¹ s⁻¹. The results for the IC50 in data set [6] and in data set [7] were 0.349 µM and > 7.97 µM, respectively.

Regarding `CON1C(=O)[C@@H](N)Cc2ccccc21`, the IC50 in data set [6] and in [7] was > 10 µM throughout.

In the case of `Cc1ccc2c(c1)N(O)C(=O)[C@@H](N)C2`, the figures for the Ratio in data set [4] and in data set [5] were 590 M⁻¹ s⁻¹ and 33400 M⁻¹ s⁻¹, respectively. In addition, the values for the IC50 in data set [6] and in data set [7] were 0.037 µM and 0.368 µM, respectively.

In the case of `C[C@H]1c2ccccc2N(O)C(=O)[C@H]1N`, in data set [7], the IC50 is > 1.33 µM.

`N[C@H]1Cc2cc(Cl)ccc2N(O)C1=O`: the values for the Ratio in data set [4] and in data set [5] were 465 M⁻¹ s⁻¹ and 19000 M⁻¹ s⁻¹, respectively. In addition, the IC50 in data set [6] worked out at 0.036 µM; in [7] it was 0.258 µM.

These data come from ChEMBL document CHEMBL2046387, “Discovery of Brain-Penetrant, Irreversible Kynurenine Aminotransferase II Inhibitors for Schizophrenia” (ACS Med Chem Lett, 2012).
